Test results taken from paper PMC2914798 (Biochimica et biophysica acta, 2010).
[ ]: non-standard residue; d: D form. The star is where a group is joined. Dnp = O=[N+]([O-])c1ccc(*)c([N+](=O)[O-])c1; Mca = COc1ccc2c(CC(=O)*)cc(=O)oc2c1

How the values were obtained:
Type in all cases: biochemical
[1] = target: T1, Cath D (Homo sapiens, UniProt P07339); test: Enzyme digestion and cleavage site identification, Cath D; details: high dose of Cath D, overnight hydrolysis; data not shown
[2] = target: T2, Cath E (Homo sapiens, UniProt P14091); test: Michaelis-Menten kinetics of substrate e hydrolysis by Cath E; details: 6.8 nM Cath E, 50 mM sodium acetate pH 4.0, 10 minutes, 37 °C
T2 sequence (P14091 54-396): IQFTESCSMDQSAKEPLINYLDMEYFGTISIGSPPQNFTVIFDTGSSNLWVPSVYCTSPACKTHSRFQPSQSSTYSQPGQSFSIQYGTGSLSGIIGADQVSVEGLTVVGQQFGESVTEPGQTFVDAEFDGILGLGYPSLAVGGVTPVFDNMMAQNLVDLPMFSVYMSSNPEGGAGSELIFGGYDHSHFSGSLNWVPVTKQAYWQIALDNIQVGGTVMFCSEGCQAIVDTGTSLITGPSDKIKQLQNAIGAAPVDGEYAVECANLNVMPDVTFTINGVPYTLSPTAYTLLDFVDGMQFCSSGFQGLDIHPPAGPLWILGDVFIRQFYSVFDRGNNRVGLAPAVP
Outline: (§1)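 Intramolecularly quenched Mca/Dnp FRET peptide, 5–100 µM, in 50 mM sodium acetate pH 4.0, with Cath E at 2.3, 4.5 or 6.8 nM, or Cath D up to 54 nM. Fluorescence (ex 340/em 405 nm) followed over 10 min. Initial velocity taken from the linear-phase slope. Vmax and Km from linear regression of the Hanes-Woolf plot (S/v vs S); kcat = Vmax/[Cath E]. Triplicate.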

[3] = target: T1, Cath D; test: Kinetics of substrate e hydrolysis by Cath D
Outline: as §1

T1 sequence (P07339 65-412): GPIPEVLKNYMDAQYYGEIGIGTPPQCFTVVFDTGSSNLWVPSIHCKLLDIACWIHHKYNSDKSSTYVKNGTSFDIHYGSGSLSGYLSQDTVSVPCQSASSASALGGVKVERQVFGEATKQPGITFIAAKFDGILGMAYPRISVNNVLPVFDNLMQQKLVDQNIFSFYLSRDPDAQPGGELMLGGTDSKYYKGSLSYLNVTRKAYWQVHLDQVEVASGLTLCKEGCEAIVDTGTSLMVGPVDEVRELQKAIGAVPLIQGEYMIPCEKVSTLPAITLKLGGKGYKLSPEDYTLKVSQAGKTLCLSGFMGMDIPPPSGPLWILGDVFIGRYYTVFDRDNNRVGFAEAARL

With “Mca-AGFSLPAK(Dnp)[dR]-NH2 (SMILES COc1ccc2c(CC(=O)N[C@@H](C)C(=O)NCC(=O)N[C@@H](Cc3ccccc3)C(=O)N[C@@H](CO)C(=O)N[C@@H](CC(C)C)C(=O)N3CCC[C@H]3C(=O)N[C@@H](C)C(=O)N[C@@H](CCCCNc3ccc([N+](=O)[O-])cc3[N+](=O)[O-])C(=O)N[C@H](CCCNC(=N)N)C(N)=O)cc(=O)oc2c1) [Substrate e]” the “cleavage sites by Cath D” value [1] was “two minor cleavage sites were identified, one is between the P1 and P1’ sites (-Leu^5-Pro^6-) and a secondary site was found between P3 and P4 positions (-Gly^2-Phe^3-)”, the “Kcat/Km (catalytic efficiency), Cath E” value [2] was 16.7 µM^−1.S^−1 and the “Kcat/Km (catalytic efficiency), Cath D” value ([3]; up to 54 nM Cath D, same measurement conditions (50 mM sodium acetate pH 4.0)) was “NM ^§”. The “cleavage by Cath D” value ([3]; up to 54 nM of Cath D, 50 mM sodium acetate pH 4.0) was “no measurable cleavage”.
